Source: PubChem (The Scripps Research Institute Molecular Screening Center)
CHO-K1 Ca antag: counter-screen for M1 antagonists: effect in parental CHO-K1 cells; inhibition, % at 3 µM; ATP-induced calcium, Fluo-8 fluorescence; hit rate 0.6% among 360,000;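 active = inhibition above a per-plate cutoff, the plate's mean sample inhibition plus 3 SD, cut at about 24% in these data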;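 also: 0% = DMSO plus EC80 ATP and 100% = DMSO alone without ATP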
M1 PAM parental: counter-screen for M1 PAMs: effect in parental CHO-K1 cells; ATP EC20, Fluo-8 calcium fluorescence; 0% at ATP EC20, 100% at ATP max; activation, % at 3 µM; hit rate 0.02% among 360,000; AID 602247;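 active = activation above the run cutoff, the mean activation of all test compounds plus 3 SD, cut at about 40% in these data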;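 also: peak over basal fluorescence ratio in a 140 s read after ATP addition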
OX1R antag-1: blocks the human orexin 1 receptor | O43613 | hit rate 1.8% among 330,000 | OX1R-expressing cells, FRET antagonist read-out | inhibition, % at 6.6 µM | AID 485270; in the data active = inhibition mostly above about 38%, no sharp cut-off; inactive = mostly below about 40%;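 also: 0% = agonist challenge alone and 100% = reference antagonist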
Target sequence (O43613 whole entry, looked up): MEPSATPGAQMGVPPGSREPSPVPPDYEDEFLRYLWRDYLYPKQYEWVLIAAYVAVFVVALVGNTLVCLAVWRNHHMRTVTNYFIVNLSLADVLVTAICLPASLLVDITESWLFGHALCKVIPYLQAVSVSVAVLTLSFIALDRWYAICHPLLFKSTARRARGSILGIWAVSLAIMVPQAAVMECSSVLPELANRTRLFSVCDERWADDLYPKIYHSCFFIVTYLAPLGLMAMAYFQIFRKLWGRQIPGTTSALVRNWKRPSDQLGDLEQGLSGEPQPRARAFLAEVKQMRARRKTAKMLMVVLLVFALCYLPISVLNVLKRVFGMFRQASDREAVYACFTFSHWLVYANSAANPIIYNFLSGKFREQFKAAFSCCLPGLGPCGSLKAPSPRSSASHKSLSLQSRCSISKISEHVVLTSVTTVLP
M1 ag parental: nonselective activator or artifact in parental CHO-K1 cells; Fluo-8 calcium fluorescence; scaled to maximal ATP response, vehicle zero; hit rate 0.48% among 360,000; activation, % at 3 µM; in the data active = activation above about 15%;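 also: untransfected CHO-K1 host cells lacking M1 receptor as counterscreen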
OX1R antag-2: human HCRTR1 antagonism; O43613; CHO/OX1R cells, Fluo-8 calcium fluorescence, orexin A; inhibition, % at 5 µM; hit rate 0.43% among 330,000; AID 434989;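 active = inhibition above its plate's threshold, mean inhibition of all tested compounds on the plate plus 3 SD, cut at about 37% in these data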;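 also: 0% = orexin A challenge wells and 100% = SB-334867-A antagonist wells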
CHO parental Ca: signal in parental CHO cells, OX1R antagonist counter-screen. hit rate 0.63% among 330,000. AID 463079. parental CHO-K1, ATP-induced calcium, Fluo-8 fluorescence. inhibition, % at 5.6 µM;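 active = inhibition above that plate's mean sample inhibition plus 3 SD, cut at about 26% in these data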;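 also: 0% = ATP-challenged DMSO wells and 100% = DMSO wells without ATP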
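Measured by: calcium-sensitive Fluo-8 fluorescence / Test system: CHO parental line / Controls: ATP-challenged DMSO wells low, unchallenged DMSO wells high / Measure: % inhibition / Compound: single nominal dose of 5.6 µM per compound / Replicates: single well per compound, no replicates / Reagent: ATP as calcium-mobilizing challenge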
Starred values were filed as active, the others as inactive; / = no result shown. This is a sample that favours compounds with a hit; in the whole collection about 2.9% have one here.

SMILES	CHO-K1 Ca antag	M1 PAM parental	OX1R antag-1	M1 ag parental	OX1R antag-2	CHO parental Ca
CCC(Oc1ccc2c(=O)c(-c3ccccc3OC)coc2c1)C(=O)OCc1ccccc1 (stereo unspecified)	1	13	7	6	-7	57*
COC(=O)C1=C(C)N(Cc2ccccc2)C(=NCc2ccccc2)N[C@H]1c1ccccc1	9	6	15	16*	35	3
Cc1nnsc1C(=O)NC(C)c1ccccc1 (stereo unspecified)	2	1	5	21*	1	6
CC(=O)C1=C(C)Nc2ncnn2C1c1cccc(O)c1 (stereo unspecified)	-8	4	1	1	-12	-2
Cc1ccccc1Cn1c(C)c(C(=O)NCc2cccc(Cl)c2)sc1=O	-11	14	/	2	/	/
O=C(c1ccc(Cl)c(S(=O)(=O)N2CCc3ccccc32)c1)N1CCN(c2ccccc2O)CC1	-4	-2	11	4	-2	-7
CCOC(=O)COc1ccc2c(c1)C(=O)CC1(CCCCC1)O2	14	-10	10	1	-12	-13
NC(=O)NC(=O)C(c1ccccc1)N1CCN(S(=O)(=O)c2ccc(Br)s2)CC1 (stereo unspecified)	-2	-5	1	2	-15	-18
CCN(CC)CCCN1C(=O)C(=O)/C(=C(/O)c2ccc(C)cc2)C1c1ccccn1 (stereo unspecified)	-3	21	76	1	-24	2
COc1ccc(-c2oc3cc(O)c(OC)c(O)c3c(=O)c2OC)cc1O	-21	23	/	0	/	/
CCOc1ccc(NC(=S)Nc2ccccc2C2CC2)cc1	26*	-15	3	0	2	-5
O=C(N/N=C\c1ccc([N+](=O)[O-])s1)C1COc2ccccc2O1 (stereo unspecified)	65*	-2	22	1	-24	-19
Cc1cccc(CNC(=O)CCn2ccc3cc(S(=O)(=O)N4CCCC4)ccc32)c1	-10	7	11	2	-26	-22
CCc1cccc(NC(=O)CCCn2nc(CC)n3c(cc4occc43)c2=O)c1	2	-14	42*	6	-14	-22
CC(=O)Nc1nc2cccc([N+](=O)[O-])c2s1	4	-10	74*	0	-9	-2
CCCCCn1c(=NC(=O)c2ccco2)c(C(=O)OCC)cc2c(=O)n3ccccc3nc21	-10	10	51*	-1	-24	-15
O=C(c1cc2nc(-c3ccccc3)cc(-c3ccccc3)n2n1)N1CCCC1	2	18	21	16*	-30	-17
CCCCNc1c2c3c(cccc3n(C)c1=O)C(=O)c1ccccc1-2	69*	-4	12	123*	91*	77*
CCC(=O)Nc1c(-c2ccccc2Cl)c(=O)c2ccccc2n1CC	-3	12	-1	0	-13	16
CC(C)(C)c1ccc(OCCOc2ccc(C(C)(C)C)cc2NC=O)c(NC=O)c1	7	-13	29	11	41*	69*
COc1ccc(C2=NOC(Cn3nc(C(=O)NCc4ccccc4OC)cc3-c3ccccc3)C2)cc1 (stereo unspecified)	3	11	45	6	-12	6
O=C(NCCCO)c1cc2ccccc2[nH]1	-13	27	2	2	-7	-8
CCc1ccc2c(c1)C(=O)C[C@]1(CCC[C@H](C)C1)O2	2	-9	16	-1	-14	-8
Oc1cccc(Nc2nc(O)c(/C=C3\C=Nc4ccccc43)s2)c1	-6	11	18	8	10	17
O=C(CSc1ccc([N+](=O)[O-])cc1)Nc1cccc(S(=O)(=O)Nc2ccccc2F)c1	6	12	23	7	32	46*
SMILES	CHO-K1 Ca antag	M1 PAM parental	OX1R antag-1	M1 ag parental	OX1R antag-2	CHO parental Ca
COc1cccc(CN2CCSCC2)c1OC	25*	-26	10	0	-20	-1
CCCc1cc(=O)[nH]c(Nc2ccc(Cl)cc2)n1	10	-12	23	2	22	79*
Oc1ccc(-c2n[nH]c(C(F)(F)F)c2-c2ccccc2)c(O)c1	28*	-4	21	8	15	57*
Cc1ccsc1/C=N/NC(=O)c1nnn(-c2nonc2N)c1CN(C)c1ccccc1	0	-6	50*	9	20	-4
CCCCCCC(NC(=O)c1ccc(C)cc1)C(=O)O (stereo unspecified)	-9	6	16	1	11	-1
COc1ccccc1-c1coc2cc(OC(=O)N3CCOCC3)ccc2c1=O	6	-16	3	0	-1	-7
CCn1c(C)csc1=NC(=O)c1ccccc1	2	4	76*	0	-6	-3
COc1ccc(NC(=O)c2cc3c(s2)CCC(C)C3)cc1S(=O)(=O)N1CCOCC1 (stereo unspecified)	25*	-12	29	4	-8	-25
COc1ccccc1CSc1nc2c(c(=O)n(C)c(=O)n2C)n1C	0	-18	/	0	/	/
CC1(C)Cc2c(sc3ncn(N)c(=N)c23)CO1	27*	-4	34	-1	-1	-24
CN1/C(=C\C(=O)COC(=O)c2ccc(O)cc2)C(C)(C)c2ccccc21	6	-2	29	9	47*	54*
O=C(CSc1cccc[n+]1[O-])c1cc(Cl)ccc1Cl	-22	16	32	1	-1	-5
C/C(=N/NC(=O)CNc1ccc(C)cc1)c1ccc(Br)s1	2	3	14	21*	-15	-14
CC(NC(=O)CSc1nnc(-c2cc3cc(Cl)ccc3o2)n1C)c1ccccc1 (stereo unspecified)	-14	-3	54*	1	-26	-13
Cc1ccc(S(=O)(=O)c2c(C)cc(C)nc2Cl)cc1	-1	9	7	0	3	-8
O=C(CCCSc1ccccc1)Nc1ccc(Cl)c(S(=O)(=O)N2CCOCC2)c1	1	-7	32*	11	35	10
O=C(Cc1ccc(S(=O)(=O)N2CCOCC2)s1)N1CCN(S(=O)(=O)c2ccc(Cl)cc2)CC1	3	18	13	8	-3	-2
N#Cc1c(C(F)(F)F)cc(-c2ccco2)nc1SCc1ccncc1	4	1	24	13	8	-4
COc1ccc(OCCn2cc(/C(N)=N/O)c3ccccc32)cc1	-14	13	10	2	-16	-16
Nc1ccc2nc3c(=O)n(CCc4ccccc4)c(=O)[nH]c3nc2c1	16	-4	19	53*	42*	36*
CC(=O)Oc1ccc(C(=O)Cc2ccccn2)c(O)c1	24*	-11	15	-1	-14	-8
NC(=O)c1ccsc1NC(=O)COC(=O)CNC(=O)c1cccc([N+](=O)[O-])c1	-10	11	9	7	20	-13
Cc1ccccc1N1CCN(C2CCCN(C(=O)c3cc[n+]([O-])cc3)C2)CC1 (stereo unspecified)	-11	3	9	1	-6	-8
